Drawing on ChEMBL document CHEMBL4477194, “Royal Jelly Constituents Increase the Expression of Extracellular Superoxide Dismutase through Histone Acetylation in Monocytic THP-1 Cells” (J Nat Prod, 2016), this text covers Activity, fold change (FC) and inhibition for four molecules.

The source made the active and inactive calls. The rule behind the calls is not given here.

The species entered for assay [1] is Homo sapiens. Put plainly: Upregulation of HDAC1 inhibition/ERK signalling activation-mediated extracellular SOD mRNA expression in human THP1 cells at 1 uM after 24 hrs by RT-PCR method. The format is cell-based. In outline:
(§1)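 THP-1 cells (RPMI 1640, 10% heat-inactivated FCS, 37 °C, 5% CO2) were seeded at 2.0 × 10^6 cells/dish and treated for 24 h. Cells were washed with cold PBS and lysed in TRIzol, then analysed by real-time RT-PCR normalized to 18S rRNA. Values are mean ± SD of three independent experiments, with ANOVA and Bonferroni tests.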

The species entered for assay [2] is Homo sapiens. Put plainly: Upregulation of HDAC1 inhibition/ERK signalling activation-mediated extracellular SOD protein expression in human THP1 cells at 1 uM after 24 hrs by ELISA. The format is cell-based. The essentials: (§2)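 EC-SOD protein content was measured by ELISA in THP-1 cells after 24 h treatment, with cells collected in PBS. Cells were cultured in RPMI 1640 with 10% heat-inactivated FCS at 37 °C and 5% CO2. Values are mean ± SD of three independent experiments, compared against untreated cells.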

Assay [3] addresses Histone deacetylase 1 (Homo sapiens) (UniProt Q13547). Put plainly: Inhibition of HDAC1 in human THP1 cells assessed as increase in histone H4 acetylation level at 1 mM after 12 hrs by Western blot analysis relative to control. The format is cell-based. The essentials: (§3)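 After 12 h treatment, THP-1 whole-cell extracts (20 μg protein) were run on 12% SDS-PAGE and transferred to PVDF. Membranes were blocked with 1% BSA in PBS and probed with anti-acetyl histone H3 or H4 primary antibodies (1:1000), then a biotin-conjugated secondary antibody (1:1000). Histone loading was checked by Coomassie staining.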

Assay [4] relates to THP-1. Put plainly: Effect on HDAC1 mRNA expression in human THP1 cells at 1 mM after 24 hrs by RT-PCR method. The format is functional, cell-based. In outline: (§4)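 THP-1 cells in RPMI 1640 with 10% heat-inactivated FCS, 37 °C, 5% CO2. Seeded 2.0 × 10^6 cells per 3.5 cm dish and treated 24 h, at 1 mM for the 1 mM lines and 100 μM for the 100 μM lines. RNA extracted in TRIzol, then real-time RT-PCR normalized to 18S rRNA. Means ± SD of three independent experiments; ANOVA with Bonferroni post hoc.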

For assay [5], the system named is THP-1. Briefly: Effect on HDAC4 mRNA expression in human THP1 cells at 1 mM after 24 hrs by RT-PCR method. The format is functional, cell-based. The essentials:
as §4

Assay [6] concerns THP-1. Briefly: Effect on HDAC2 mRNA expression in human THP1 cells at 1 mM after 24 hrs by RT-PCR method. The format is functional, cell-based. In outline:
as §4

The target in assay [7] is Histone deacetylase 1 (Homo sapiens) (UniProt Q13547). Put plainly: Upregulation of HDAC1 inhibition-mediated histone H3 acetylation-induced extracellular SOD expression in human THP1 cells at 1 mM after 12 hrs by chromatin immunoprecipitation method. Type of assay: cell-based. In outline: (§5)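 THP-1 cells (5 × 10^6) treated 12 h, at 1 mM or 100 μM per line. Cross-linked with formaldehyde 5 min at room temperature and chromatin sonicated to 150–800 bp. Immunoprecipitated overnight on protein G beads and washed in RIPA I/II and TE. Eluted with RNase A and proteinase K. EC-SOD promoter binding expressed as % of input.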

Assay [8] has the same target. Briefly: Upregulation of HDAC1 inhibition-mediated histone H4 acetylation-induced extracellular SOD expression in human THP1 cells at 1 mM after 12 hrs by chromatin immunoprecipitation method. The format is cell-based. The essentials:
as §5

In assay [9] the test system is THP-1. Put plainly: Upregulation of Mn SOD mRNA expression in human THP1 cells at 1 mM after 24 hrs by RT-PCR method. Type of assay: functional, cell-based. The essentials: as §1
Assay [10] has as its system THP-1. Briefly: Effect on HDAC3 mRNA expression in human THP1 cells at 1 mM after 24 hrs by RT-PCR method. Type of assay: functional, cell-based. In outline: as §4
The subject of assay [11] is THP-1. Put plainly: Effect on HDAC7 mRNA expression in human THP1 cells at 1 mM after 24 hrs by RT-PCR method. The format is functional, cell-based. The essentials: as §4
In assay [12] the target is Histone deacetylase (Homo sapiens) (UniProt Q13547+O15379+Q9UBN7+Q92769+Q9UQL6+Q8WUI4+Q9BY41+Q96DB2+P56524+Q9UKV0+Q969S8). Put plainly: Inhibition of HDAC activity in human THP1 cells at 1 mM preincubated for 1 hr followed by substrate addition measured after 2 hrs by fluorescence assay relative to control. The format is cell-based. In outline: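 This is a cell-based HDAC assay. THP-1 cells at 5.0 × 10^4 cells/well were treated for 1 h, then HDAC substrate was added for 2 h at 37 °C. Lysis/developer solution followed for 15 min at 37 °C. Fluorescence was read at ex 365 nm / em 410–460 nm and compared with untreated cells; mean ± SD, n = 3 independent experiments.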

Assay [13] deals with THP-1. Put plainly: Effect on Cu/Zn SOD mRNA expression in human THP1 cells at 1 mM after 24 hrs by RT-PCR method. Type of assay: functional, cell-based. The essentials: as §1
The species named for assay [14] is Homo sapiens. Briefly: Upregulation of HDAC1 inhibition/ERK signalling activation-mediated extracellular SOD protein expression in human THP1 cells at 1 mM after 24 hrs by ELISA. The format is cell-based. In outline: as §2
For assay [15], the species on record is Homo sapiens. Put plainly: Upregulation of HDAC1 inhibition/ERK signalling activation-mediated extracellular SOD mRNA expression in human THP1 cells at 1 mM after 24 hrs by RT-PCR method. The format is cell-based. In outline:
as §1

The test system of assay [16] is THP-1. Put plainly: Effect on HDAC10 mRNA expression in human THP1 cells at 1 mM after 24 hrs by RT-PCR method. Type of assay: functional, cell-based. The essentials:
as §4

Assay [17] concerns THP-1. Put plainly: Effect on HDAC5 mRNA expression in human THP1 cells at 1 mM after 24 hrs by RT-PCR method. Type of assay: functional, cell-based. The essentials:
as §4

Assay [18] has as its target Histone deacetylase 1 (Homo sapiens) (UniProt Q13547). Briefly: Inhibition of recombinant HDAC1 catalytic domain (unknown origin) using HDAC substrate at 1 mM preincubated for 1 hr followed by substrate addition measured after 30 mins by fluorescence assay relative to control. In outline: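 Recombinant HDAC1 was mixed with compound in assay buffer, and the reaction was started with HDAC substrate for 30 min at 37 °C in the dark. Developer was then added for 15 min at room temperature. Fluorescence was read at ex 365 nm / em 410–460 nm and compared with untreated control; mean ± SD of three independent experiments.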

The subject of assay [19] is THP-1. Put plainly: Effect on HDAC9 mRNA expression in human THP1 cells at 1 mM after 24 hrs by RT-PCR method. Type of assay: functional, cell-based. In outline: as §4
In assay [20] the test system is THP-1. Put plainly: Effect on HDAC8 mRNA expression in human THP1 cells at 1 mM after 24 hrs by RT-PCR method. The format is functional, cell-based. In outline: as §4
The target in assay [21] is Histone deacetylase 1 (Homo sapiens) (UniProt Q13547). Briefly: Inhibition of HDAC1 in human THP1 cells assessed as increase in histone H3 acetylation level at 1 mM after 12 hrs by Western blot analysis relative to control. The format is cell-based. The essentials:
as §3

Assay [22] deals with THP-1. Put plainly: Effect on HDAC6 mRNA expression in human THP1 cells at 1 mM after 24 hrs by RT-PCR method. The format is functional, cell-based. The essentials:
as §4

Chain of Histone deacetylase 1 (Homo sapiens) (Q13547 whole entry, the tested form may be a part): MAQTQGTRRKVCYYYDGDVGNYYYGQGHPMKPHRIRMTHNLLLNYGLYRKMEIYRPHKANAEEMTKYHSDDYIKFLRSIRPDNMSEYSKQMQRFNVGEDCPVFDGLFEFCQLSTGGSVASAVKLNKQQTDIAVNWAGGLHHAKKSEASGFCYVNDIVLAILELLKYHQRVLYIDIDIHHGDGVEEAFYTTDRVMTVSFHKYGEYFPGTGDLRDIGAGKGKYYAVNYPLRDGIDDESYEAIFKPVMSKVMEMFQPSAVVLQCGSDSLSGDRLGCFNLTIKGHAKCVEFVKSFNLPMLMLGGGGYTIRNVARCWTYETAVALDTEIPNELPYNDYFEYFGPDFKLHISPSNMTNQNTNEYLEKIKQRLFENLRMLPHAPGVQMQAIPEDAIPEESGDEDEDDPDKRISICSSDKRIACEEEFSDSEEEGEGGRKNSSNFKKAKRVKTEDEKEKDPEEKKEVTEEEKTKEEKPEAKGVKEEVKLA

For the molecule `CC(/C=C/C(=O)NO)=C\[C@@H](C)C(=O)c1ccc(N(C)C)cc1`, the result in [1] and in [2] was Active.

On to `O=C(O)CCCCCCCCCO`, for which the fold change (FC) in assay [3] came to 2.45; in [21], 1.33. For the same molecule, the result in assay [4], in [5], in assay [6], in assay [7], in assay [9] and in assay [10] was inactive. The outcome in [11], in [13], in [16], in assay [17], in [19] and in [20] was inactive. In addition, the result in [22] was inactive. The outcome in assay [8], in assay [14] and in assay [15] was Active. Also, the inhibition in assay [12] worked out at 20%; in assay [18] it was 50%.

On to `O=C(O)CCCCCCCCC(=O)O`, for which the values for the fold change (FC) in assay [3] and in assay [21] were 2.24 and 1.24, respectively. For the same molecule, the outcome in assay [4], in [5], in assay [6], in [7], in [10] and in assay [11] was inactive. Besides, the result in assay [13], in assay [16], in assay [17], in assay [19], in [20] and in assay [22] was inactive. Further, the outcome in assay [8], in [9], in [14] and in assay [15] was Active. The figures for the inhibition in [12] and in assay [18] were 20% and 50%, respectively.

On to `O=C(O)/C=C\CCCCCCCO`, for which the values for the fold change (FC) in [3] and in assay [21] were 2.47 and 1.29, respectively. Further, the outcome in assay [9], in assay [14] and in [15] was Active. In addition, the inhibition entry in assay [12] is “Active”. Moreover, in [13], the outcome was inactive. Also, in [18], the inhibition turned out to be 50%.
